Source: ChEMBL document CHEMBL4350958, “Rational Design of Short Peptide Variants by Using Kunitzin-RE, an Amphibian-Derived Bioactivity Peptide, for Acquired Potent Broad-Spectrum Antimicrobial and Improved Therapeutic Potential of Commensalism Coinfection of Pathogens” (J Med Chem, 2019)

What was measured:
Staphylococcus aureus [1] = experiment: Antibacterial activity against Staphylococcus aureus ATCC 29213 measured after 18 to 24 hrs in presence of CaCl2; type: functional
Escherichia coli [2] = experiment: Bactericidal activity against Escherichia coli K99 incubated for 24 hrs followed by replating on agar plate and measured after overnight incubation; type: functional; conditions: K99, 24 h, read-out: MBC>99.9
Summary of the method: (§1)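 Mid-log bacteria diluted in MHB to (0.5–1) × 10^5 CFU/mL and mixed 1:1 with peptide serially diluted in 0.2% BSA. After 24 h at 37 °C, 50 μL of each mixture was plated on agar and incubated overnight. MBC taken as the lowest concentration killing >99.9% of cells. At least three independent experiments, each with three technical replicates.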

[3] = Bactericidal activity against Salmonella pullorum ATCC 7913 incubated for 24 hrs followed by replating on agar plate and measured after overnight incubation; type: functional, Salmonella enterica subsp. enterica serovar Pullorum; conditions: Salmonella enterica, ATCC 7913, 24 h; read-out: MBC>99.9; summary of the method: as §1
Salmonella typhimurium [4] = experiment: Bactericidal activity against Salmonella typhimurium C7731 incubated for 24 hrs followed by replating on agar plate and measured after overnight incubation; type: functional, Salmonella enterica subsp. enterica serovar Typhimurium; conditions: Salmonella enterica, C7731, 24 h; read-out: MBC>99.9; summary of the method: as §1
Escherichia coli [5] = experiment: Antibacterial activity against Escherichia coli UB1005 measured after 24 hrs; type: functional; conditions: UB1005, 24 h
Summary of the method: (§2)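 Broth microdilution adapted from NCCLS. Mid-log bacteria were diluted in MHB to a final (0.5–1) × 10^5 CFU mL−1. Peptides were serially diluted in 0.2% BSA and mixed with an equal volume of cells. After 24 h at 37 °C, MIC was read at A492 as the lowest concentration inhibiting 95% of growth. At least three independent experiments, each with three technical replicates.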

[6] = Therapeutic index, ratio of MHC10 for hemolytic activity in human RBC to MIC95 against Staphylococcus aureus ATCC 29213; type: toxicity; conditions: human red blood cells (erythrocytes), read-out: TI
Summary of the method: (§3)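 Therapeutic index = MHC divided by MIC. MHC is the lowest concentration giving >10% lysis of human RBC (1 h, 37 °C, 1-128 µM, A576). MIC is 95% growth inhibition by broth microdilution: bacteria in MHB 24 h at 37 °C; Candida in MOPS-buffered RPMI 1640 at (0.5–1) × 10^3 CFU mL−1, 48 h at 28 °C.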

Salmonella typhimurium [7] = experiment: Bactericidal activity against Salmonella typhimurium ATCC 14028 incubated for 24 hrs followed by replating on agar plate and measured after overnight incubation; type: functional, Salmonella enterica subsp. enterica serovar Typhimurium; conditions: Salmonella enterica, ATCC 14028, 24 h; read-out: MBC>99.9; summary of the method: as §1
[8] = Therapeutic index, ratio of MHC10 for hemolytic activity in human RBC to MIC95 against methicillin-resistant Staphylococcus aureus ATCC 43300; type: toxicity; conditions: human red blood cells (erythrocytes), read-out: TI; summary of the method: as §3
[9] = test system: Staphylococcus epidermidis; experiment: Antibacterial activity against Staphylococcus epidermidis ATCC 12228 measured after 24 hrs; type: functional; conditions: ATCC 12228, 24 h; summary of the method: as §2
[10] = Therapeutic index, ratio of MHC10 for hemolytic activity in human RBC to MIC95 against Candida tropicalis cgmcc2.1975; type: toxicity; conditions: human red blood cells (erythrocytes), read-out: TI; summary of the method: as §3
Escherichia coli [11] = experiment: Antibacterial activity against Escherichia coli ATCC 25922 measured after 18 to 24 hrs in presence of CaCl2; type: functional
Staphylococcus aureus [12] = experiment: Antibacterial activity against methicillin-resistant Staphylococcus aureus ATCC 43300 measured after 24 hrs; type: functional; conditions: ATCC 43300, 24 h
Summary of the method: (§4)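 Broth microdilution modified from NCCLS. Mid-log bacteria at (0.5–1) × 10^5 CFU mL−1 in MHB, mixed with peptides serially diluted in 0.2% BSA. Incubated 24 h at 37 °C, read at A492. MIC taken as lowest concentration giving 95% growth inhibition. At least three independent experiments, each with three technical replicates.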

Staphylococcus aureus [13] = experiment: Bactericidal activity against Staphylococcus aureus ATCC 29213 incubated for 24 hrs followed by replating on agar plate and measured after overnight incubation; type: functional; conditions: ATCC 29213, 24 h, read-out: MBC>99.9
Summary of the method: (§5)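 After the 24 h, 37 °C MHB microdilution MIC assay, 50 μL from each well was plated on agar and incubated overnight. MBC taken as lowest peptide concentration killing >99.9% of cells. At least three independent experiments, each with three technical replicates.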

[14] = test system: Staphylococcus epidermidis; experiment: Bactericidal activity against Staphylococcus epidermidis ATCC 12228 incubated for 24 hrs followed by replating on agar plate and measured after overnight incubation; type: functional; conditions: ATCC 12228, 24 h, read-out: MBC>99.9; summary of the method: as §1
Candida albicans [15] = experiment: Antifungal activity against Candida albicans cgmcc2.2086 measured after 48 hrs by broth microdilution method; type: functional; conditions: cgmcc2.2086, 48 h
Summary of the method: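 Modified CLSI M27-A2 microdilution. Yeast colonies were diluted in MOPS-buffered RPMI 1640 to a final (0.5–1) × 10^3 CFU mL−1 and mixed with an equal volume of peptide serially diluted in 0.2% BSA. After 48 h at 28 °C, MIC was read at A492 as the lowest concentration inhibiting 95% of growth. At least three independent experiments, each with three technical replicates.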

Escherichia coli [16] = experiment: Antibacterial activity against Escherichia coli ATCC 25922 measured after 18 to 24 hrs in presence of MgCl2; type: functional
Staphylococcus aureus [17] = experiment: Bactericidal activity against methicillin-resistant Staphylococcus aureus ATCC 43300 incubated for 24 hrs followed by replating on agar plate and measured after overnight incubation; type: functional; conditions: ATCC 43300, 24 h, read-out: MBC>99.9; summary of the method: as §5
Staphylococcus aureus [18] = experiment: Antibacterial activity against Staphylococcus aureus ATCC 29213 measured after 24 hrs; type: functional; conditions: ATCC 29213, 24 h; summary of the method: as §4
Escherichia coli [19] = experiment: Antibacterial activity against Escherichia coli ATCC 25922 measured after 24 hrs; type: functional; conditions: ATCC 25922, 24 h; summary of the method: as §2
[20] = Antibacterial activity against Salmonella pullorum ATCC 7913 measured after 24 hrs; type: functional, Salmonella enterica subsp. enterica serovar Pullorum; conditions: Salmonella enterica, ATCC 7913, 24 h; summary of the method: as §2
Staphylococcus aureus [21] = experiment: Bactericidal activity against Staphylococcus aureus ATCC 25923 incubated for 24 hrs followed by replating on agar plate and measured after overnight incubation; type: functional; conditions: ATCC 25923, 24 h, read-out: MBC>99.9; summary of the method: as §5
Candida albicans [22] = experiment: Antifungal activity against Candida albicans cgmcc2.2086 measured after 48 hrs in presence of MgCl by broth microdilution method; type: functional; conditions: cgmcc2.2086, 48 h
[23] = Therapeutic index, ratio of MHC10 for hemolytic activity in human RBC to MIC95 against Staphylococcus epidermidis ATCC 12228; type: toxicity; conditions: human red blood cells (erythrocytes), read-out: TI; summary of the method: as §3
Staphylococcus aureus [24] = experiment: Antibacterial activity against Staphylococcus aureus ATCC 29213 measured after 18 to 24 hrs in presence of NaCl; type: functional
[25] = Cytotoxicity against mouse RAW264.7 cells assessed as cell viability at 2 to 64 uM measured after 18 to 24 hrs by MTT assay relative to control; type: cell-based; conditions: RAW264.7 cells, read-out: Activity
Summary of the method: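 MTT assay: RAW264.7 cells seeded at 1.0–2.0×10^4 per well and exposed to peptide (2–64 µM) for 18–24 h at 37 °C in 5% CO2. MTT (0.5 mg/mL) added for 4 h, formazan dissolved in DMSO, read at 570 nm. At least three independent experiments with triplicate wells.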

Substance	MIC95 (Staphylococcus aureus [1]) [µM]	MBC (Escherichia coli [2]) [µM]	MBC [3] [µM]	MBC (Salmonella typhimurium [4]) [µM]	MIC95 (Escherichia coli [5]) [µM]	selectivity ratio [6]	MBC (Salmonella typhimurium [7]) [µM]	selectivity ratio [8]	MIC95 [9] [µM]	selectivity ratio [10]	MIC95 (Escherichia coli [11]) [µM]	MIC95 (Staphylococcus aureus [12]) [µM]	MBC (Staphylococcus aureus [13]) [µM]	MBC [14] [µM]	MIC95 (Candida albicans [15]) [µM]	MIC95 (Escherichia coli [16]) [µM]	MBC (Staphylococcus aureus [17]) [µM]	MIC95 (Staphylococcus aureus [18]) [µM]	MIC95 (Escherichia coli [19]) [µM]	MIC95 [20] [µM]	other results
H-AARRILRWIFR-NH2	8	8	8	8	4	45.2	8	45.2	4	40.3	16	8	8	8	8	8	8	4	4	4	MBC (Staphylococcus aureus [21]): 8 µM; MIC95 (Candida albicans [22]): 16 µM; selectivity ratio [23]: 45.2; MIC95 (Staphylococcus aureus [24]): 64 µM; viability at up to 64 µM [25]: 90 to 100%
H-AARIILRGRFR-NH2	64	8	8	16	4	26.9	8	26.9	8	5.04	64	8	8	16	128	16	8	8	4	4	MBC (Staphylococcus aureus [21]): 32 µM; MIC95 (Candida albicans [22]): > 128 µM; selectivity ratio [23]: 26.9; MIC95 (Staphylococcus aureus [24]): > 128 µM; viability at up to 64 µM [25]: 90 to 100%
H-AARIILRLRFR-NH2	4	4	8	8	4	128	8	128	2	50.8	32	2	4	4	8	16	4	2	4	4	MBC (Staphylococcus aureus [21]): 4 µM; MIC95 (Candida albicans [22]): 8 µM; selectivity ratio [23]: 128; MIC95 (Staphylococcus aureus [24]): 16 µM; viability at up to 64 µM [25]: 90 to 100%
H-AARIILRARFR-NH2	16	4	8	8	2	90.5	4	90.5	2	25.4	32	2	8	4	16	16	4	4	4	4	MBC (Staphylococcus aureus [21]): 8 µM; MIC95 (Candida albicans [22]): 32 µM; selectivity ratio [23]: 90.5; MIC95 (Staphylococcus aureus [24]): > 128 µM; viability at up to 64 µM [25]: 90 to 100%
H-AARIILRYRFR-NH2	64	8	8	8	4	64	16	64	2	8	> 128	4	8	4	32	64	8	4	8	4	MBC (Staphylococcus aureus [21]): 16 µM; MIC95 (Candida albicans [22]): 64 µM; selectivity ratio [23]: 64; MIC95 (Staphylococcus aureus [24]): > 128 µM; viability at up to 64 µM [25]: 90 to 100%
H-AARIILRRRFR-NH2	128	16	32	16	16	13.4	64	13.4	16	3.17	128	16	32	32	128	64	64	16	8	16	MBC (Staphylococcus aureus [21]): 64 µM; MIC95 (Candida albicans [22]): > 128 µM; selectivity ratio [23]: 13.4; MIC95 (Staphylococcus aureus [24]): 128 µM; viability at up to 64 µM [25]: 90 to 100%
